Reference: ChEMBL document CHEMBL4308891, “Small molecules inhibit ex vivo tumor growth in bone” (Bioorg Med Chem, 2018)
One block for each compound: values may come before it. Calls of active or inactive are those of the source. No cut-off for these calls is given here.

Assays:
[1] = test system: MDA-MB-231; experiment: (§1) Ex vivo antitumor activity against human MDA-MB-231 cells co-cultured with neonatal Swiss mouse bone in BGJb medium assessed as inhibition of tumor growth at 5 uM administered simultaneously with cancer cells measured on day 5 post treatment by Gaussia luciferase reporter gene assay relative to control; type: functional
How it was run: (§2)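 Calvariae from […] Swiss mouse pups were punched into 4 or 5 mm disks. Each was seeded with 1 x 10^4 tumor cells (lentiviral secreted Gaussia luciferase/GFP-blasticidin, FACS-sorted GFP+) in BGJb plus 10% fetal calf serum at 37°C, 5% CO2. After 24 h bones moved to fresh wells; medium changed every 2 days. Conditioned-medium luciferase read as RLU. Biological triplicate, mean ± SD, Welch's t-test.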

[2] = test system: MDA-MB-231; experiment: as §1, with “day 7” for “day 5”; type: functional; how it was run: as §2
[3] = test system: MDA-MB-231; experiment: (§3) Ex vivo antitumor activity against human MDA-MB-231 cells co-cultured with neonatal Swiss mouse bone in BGJb medium assessed as inhibition of tumor growth at 5 uM administered on day 2 post cancer cells addition measured on day 5 post treatment by Gaussia luciferase reporter gene assay relative to control; type: functional; how it was run: as §2
[4] = test system: MDA-MB-231; experiment: as §3, with “day 7” for “day 5”; type: functional; how it was run: as §2
[5] = test system: MDA-MB-231; experiment: Antiinvasive activity in human MDA-MB-231 cells assessed as inhibition of cell invasion at 5 uM by boyden chamber method relative to control; type: functional
[6] = test system: MDA-MB-231; experiment: Antiinvasive activity in human MDA-MB-231 cells by boyden chamber method; type: functional, cell-based
[7] = test system: MDA-MB-231; experiment: Cytotoxicity against human MDA-MB-231 cells at 0.625 to 5 uM after 24 hrs; type: cell-based; conditions: mda-mb-231, 24 h
[8] = test system: U-87 MG; experiment: Antiinvasive activity in human U87 cells at 5 uM by boyden chamber method; type: functional, cell-based; conditions: U-87MG ATCC
[9] = test system: NCI-H460; experiment: Antiinvasive activity in human NCI-H460 cells at 5 uM by boyden chamber method; type: functional, cell-based
[10] = test system: MIA PaCa-2; experiment: Antiinvasive activity in human MIAPaCa2 cells at 5 uM by boyden chamber method; type: functional, cell-based
[11] = test system: U-87 MG; experiment: Cytotoxicity against human U87 cells after 24 hrs; type: cell-based; conditions: u-87mg atcc
[12] = test system: NCI-H460; experiment: Cytotoxicity against human NCI-H460 cells after 24 hrs; type: cell-based; conditions: nci-h460, 24 h
[13] = test system: MIA PaCa-2; experiment: Cytotoxicity against human MIAPaCa2 cells after 24 hrs; type: cell-based; conditions: mia paca-2, 24 h
[14] = test system: MDA-MB-231; experiment: Antimigratory activity in human MDA-MB-231 cells at 10 uM after 9 hrs by wound healing assay; type: functional, cell-based
How it was run: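 Confluent monolayers in 12-well plates were scratched with a micropipette tip, washed, then cultured in complete medium with compound. Gap width between wound edges was measured by microscopy in three random regions right after wounding and at 6 and 9 h.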

[15] = Inhibition of angiogenesis in human HRMEC assessed as inhibition of endothelial cell tube formation up to 10 uM after 8 hrs by microscopic analysis
How it was run: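 Primary human retinal microvascular endothelial cells were grown on Matrigel in complete medium for 8 h, then tubule formation was measured. Significance was assessed by ANOVA.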

[16] = test system: MDA-MB-231; experiment: Cytotoxicity against human MDA-MB-231 cells at 12.5 uM after 3 days by MTS assay; type: cell-based; conditions: mda-mb-231, 72 h
[17] = test system: Bone; experiment: Down regulation of TRAP expression in neonatal Swiss mouse calvariae bone co-cultured with human MDA-MB-231 cells measured on day 7 post treatment by SYBR green-dye based RT-qPCR analysis; type: functional, tissue-based; conditions: Bone element
How it was run: (§4)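 Calvarial disk cultures ([…] Swiss pups) in BGJb plus 10% fetal calf serum were PBS-washed at day 7 and bead-homogenized in Qiazol. Aqueous-phase RNA was isolated, reverse-transcribed and run in triplicate real-time PCR with species-specific primers. Expression was normalized to ribosomal protein L32 mRNA. n = 3 or 4 cultures, ANOVA.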

[18] = test system: Bone; experiment: Down regulation of RANKL expression in neonatal Swiss mouse calvariae bone co-cultured with human MDA-MB-231 cells measured on day 7 post treatment by SYBR green-dye based RT-qPCR analysis; type: functional, tissue-based; conditions: Bone element; how it was run: as §4
[19] = test system: Bone; experiment: Effect on Col1A1 expression in neonatal Swiss mouse calvariae bone co-cultured with human MDA-MB-231 cells measured on day 7 post treatment by SYBR green-dye based RT-qPCR analysis; type: functional, tissue-based; conditions: Bone element; how it was run: as §4
[20] = test system: Bone; experiment: Effect on osteocalcin expression in neonatal Swiss mouse calvariae bone co-cultured with human MDA-MB-231 cells measured on day 7 post treatment by SYBR green-dye based RT-qPCR analysis; type: functional, tissue-based; conditions: Bone element; how it was run: as §4
[21] = test system: Bone; experiment: Effect on TRAP expression in neonatal Swiss mouse calvariae bone measured on day 7 post treatment by SYBR green-dye based RT-qPCR analysis; type: functional, tissue-based; conditions: Bone element; how it was run: as §4
[22] = test system: Bone; experiment: Effect on RANKL expression in neonatal Swiss mouse calvariae bone measured on day 7 post treatment by SYBR green-dye based RT-qPCR analysis; type: functional, tissue-based; conditions: Bone element; how it was run: as §4
[23] = test system: MDA-MB-231; experiment: Effect on ICAM expression in human MDA-MB-231 cells co-cultured with neonatal Swiss mouse calvariae bone measured on day 7 post treatment by SYBR green-dye based RT-qPCR analysis; type: functional, cell-based; how it was run: as §4
[24] = test system: MDA-MB-231; experiment: Down regulation of ENPP1 expression in human MDA-MB-231 cells co-cultured with neonatal Swiss mouse calvariae bone measured on day 7 post treatment by SYBR green-dye based RT-qPCR analysis relative to control; type: functional; how it was run: as §4
[25] = test system: MDA-MB-231; experiment: Effect on CTGF expression in human MDA-MB-231 cells co-cultured with neonatal Swiss mouse calvariae bone measured on day 7 post treatment by SYBR green-dye based RT-qPCR analysis; type: functional, cell-based; how it was run: as §4
[26] = test system: MDA-MB-231; experiment: Down regulation of CCN3 expression in human MDA-MB-231 cells co-cultured with neonatal Swiss mouse calvariae bone measured on day 7 post treatment by SYBR green-dye based RT-qPCR analysis relative to control; type: functional; how it was run: as §4
[27] = test system: MDA-MB-231; experiment: Effect on CCL2 expression in human MDA-MB-231 cells co-cultured with neonatal Swiss mouse calvariae bone measured on day 7 post treatment by SYBR green-dye based RT-qPCR analysis; type: functional, cell-based; how it was run: as §4
[28] = test system: MDA-MB-231; experiment: Down regulation of IL-8 expression in human MDA-MB-231 cells co-cultured with neonatal Swiss mouse calvariae bone measured on day 7 post treatment by SYBR green-dye based RT-qPCR analysis; type: functional, cell-based; how it was run: as §4
[29] = test system: MDA-MB-231; experiment: Down regulation of FGF5 expression in human MDA-MB-231 cells co-cultured with neonatal Swiss mouse calvariae bone measured on day 7 post treatment by SYBR green-dye based RT-qPCR analysis; type: functional, cell-based; how it was run: as §4
[30] = test system: MDA-MB-231; experiment: Upregulation of BCL2L1 expression in human MDA-MB-231 cells co-cultured with neonatal Swiss mouse calvariae bone measured on day 7 post treatment by SYBR green-dye based RT-qPCR analysis; type: functional, cell-based; how it was run: as §4
[31] = test system: MDA-MB-231; experiment: Upregulation of Fas expression in human MDA-MB-231 cells co-cultured with neonatal Swiss mouse calvariae bone measured on day 7 post treatment by SYBR green-dye based RT-qPCR analysis; type: functional, cell-based; how it was run: as §4
[32] = test system: MDA-MB-231; experiment: Down regulation of CDH11 expression in human MDA-MB-231 cells co-cultured with neonatal Swiss mouse calvariae bone measured on day 7 post treatment by SYBR green-dye based RT-qPCR analysis

SMILES: Cc1ccc(N2C(=O)C3C(C(c4ccc(Cl)cc4)=NN3C(C)C)C2c2cccc(F)c2)cc1Br (configuration not stated)
TGI [1]: Active | TGI [2]: Active | TGI [3]: Active | TGI [4]: Active

SMILES: Cc1ccc(N2C(=O)C3NN=C(c4ccc(Cl)cc4)C3C2c2cccc(C(F)(F)F)c2)cc1Br (configuration not stated)
inhibition at 5 µM [5]: > 70% | TGI [1]: Active | TGI [2]: Active | TGI [3]: Active | TGI [4]: Active

SMILES: O=C1C2NN=C(c3ccc(Cl)cc3)C2C(c2cccc(F)c2)N1Cc1c[nH]c2ccccc12 (configuration not stated)
inhibition at 5 µM [5]: 20% | TGI [1]: Active | TGI [2]: Active | TGI [3]: Active | TGI [4]: Active

IC50 [6]: 2.6 µM | Activity [15]: Not Active
SMILES: O=C1C2NN=C(c3ccc(Cl)cc3)C2C(c2cccc(F)c2)N1CCc1c[nH]c2ccccc12 (configuration not stated)
Activity [6]: Dose-dependent effect | Activity [7]: Non-Toxic | Activity [8]: inactive | Activity [9]: inactive | Activity [10]: Active | Activity [11]: Non-Toxic | Activity [12]: Non-Toxic | Activity [13]: Non-Toxic | Activity [14]: inactive | inhibition at 5 µM [5]: > 70% | TGI [1]: 70% | TGI [2]: 60% | TGI [3]: 53% | TGI [4]: 36% | Activity [16]: Non-Toxic | Activity [17]: Active | Activity [18]: Active | Activity [19]: inactive | Activity [20]: inactive | Activity [21]: inactive | Activity [22]: Active | Activity [23]: inactive | Activity [24]: 90% | Activity [25]: inactive | Activity [26]: 90% | Activity [27]: inactive | Activity [28]: Active | Activity [29]: inactive | Activity [30]: Active | Activity [31]: Active | Activity [32]: Active

SMILES: Cc1ccc(N2C(=O)C3C(C(c4ccc(Cl)cc4)=NN3C)C2c2cccc(F)c2)cc1Br (configuration not stated)
inhibition at 5 µM [5]: > 70% | TGI [1]: Active | TGI [2]: Active | TGI [3]: Active | TGI [4]: Active

SMILES: O=C1C2NN=C(c3ccc(Cl)cc3)C2C(c2cccc(F)c2)N1CCc1cccnc1 (configuration not stated)
inhibition at 5 µM [5]: 40% | TGI [1]: Active | TGI [2]: Active | TGI [3]: Active | TGI [4]: Active

SMILES: CC(C)N1N=C(c2ccc(Cl)cc2)C2C(c3cccc(F)c3)N(CCc3c[nH]c4ccccc34)C(=O)C21 (configuration not stated)
inhibition at 5 µM [5]: > 70% | TGI [1]: Active | TGI [2]: 40% | TGI [3]: Active | TGI [4]: 40%
